This is a sample that favours compounds with a hit; in the whole collection about 3.1% have one here.
Apaf1 inhib: inhibitors of human Apaf-1 apoptosome, primary screen, biochemical, DEVD-Rh110 fluorescence, uHTS; Apoptotic protease-activating factor 1 (Homo sapiens), O14727; reconstituted apoptosome caspase-3 activity; inhibition, % at 20 µM; 330,000 tested, 0.71% active; active means inhibition of at least 40% at 20 µM;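 further: plate controls were DMSO wells for no effect and DEVD-CHO caspase inhibitor wells for full effect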
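Material: reconstituted apoptosome with Apaf-1, cytochrome c, caspase-9, procaspase-3, dATP / Buffer or medium: pH 7.5 Hepes buffer with CHAPS, BSA, DTT / Also added: cytochrome c with DEVD-Rh110 / Schedule: compound with Apaf-1, dATP, procaspase-3 30 min, then 50 min reaction, room temperature / Technique: rhodamine 110 fluorescence at Ex 480/Em 540 nm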
PREPL inh: PREPL enzyme inhibitors, primary screen, biochemical, fluorescence polarization; recombinant PREPL, fluorescence polarization activity-based probe; inhibition, % at 5.96 µM; 320,000 tested, 0.68% active; in the data active means inhibition above about 43%;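 further: 0% = enzyme with DMSO and 100% = wells lacking enzyme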
UBC13 inh: UBC13 polyubiquitin chain formation inhibitors, primary screen, biochemical, TR-FRET, uHTS; Ubiquitin-conjugating enzyme E2 N (Homo sapiens), P61088; inhibition, % at 20 µM; 330,000 tested, 0.47% active; in the data active means inhibition above about 45%, passing the limit was not always enough
MEKK2 mut-MEK5: MEK5 binding signal on mutant MEKK2 PB1, primary screen, biochemical, multiplex bead flow cytometry, Alexa488-MEK5; Alexa488-MEK5 binding to MEKK2 mutant; percent response, % at 10 µM; 290,000 tested, 0.35% active; in the data active means percent response above about 24%, passing the limit was not always enough
MEKK3 PB1 HTS: modulators of MEKK3-MEK5 PB1 binding, primary screen, biochemical, wildtype MEKK3, multiplex bead flow cytometry, Alexa488-MEK5 | bead-based flow cytometry, Alexa488-MEK5 binding to MEKK3; actives lie on both sides; 0 = blocked by unlabeled MEK5, 100 = vehicle | binding response (% of control), % at 10 µM | 290,000 tested, 1.4% active;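 active means binding response more than 3 SD above or below the average of its plate-row segment, actives on both sides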;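 further: Alexa488 bead fluorescence after subtracting the streptavidin-only scavenger bead signal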
Target sequence (Q99759 whole entry, looked up): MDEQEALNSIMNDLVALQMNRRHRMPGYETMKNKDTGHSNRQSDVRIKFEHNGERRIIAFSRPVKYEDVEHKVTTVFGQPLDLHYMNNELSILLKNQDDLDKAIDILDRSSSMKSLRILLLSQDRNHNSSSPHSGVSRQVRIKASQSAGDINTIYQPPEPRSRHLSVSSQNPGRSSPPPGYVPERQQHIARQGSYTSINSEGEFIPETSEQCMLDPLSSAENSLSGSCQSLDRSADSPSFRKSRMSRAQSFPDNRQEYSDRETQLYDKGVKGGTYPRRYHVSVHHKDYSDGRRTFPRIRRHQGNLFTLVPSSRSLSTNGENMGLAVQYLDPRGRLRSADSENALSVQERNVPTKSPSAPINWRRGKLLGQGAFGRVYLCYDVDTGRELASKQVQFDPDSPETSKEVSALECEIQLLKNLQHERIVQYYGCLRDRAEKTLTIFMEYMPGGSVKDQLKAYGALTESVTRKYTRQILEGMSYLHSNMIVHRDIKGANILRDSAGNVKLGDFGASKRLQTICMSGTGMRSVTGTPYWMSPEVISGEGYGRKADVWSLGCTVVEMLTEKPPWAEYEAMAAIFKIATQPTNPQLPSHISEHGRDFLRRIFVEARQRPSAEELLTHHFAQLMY
MEKK2wt PB1 HTS: modulators of MEK5 binding to wildtype MEKK2, primary screen, biochemical, multiplex bead flow cytometry, Alexa488-MEK5. binding response (% of control), % at 10 µM. Mitogen-activated protein kinase kinase kinase 2 (Homo sapiens), Q9Y2U5. 290,000 tested, 1.1% active. Alexa488-MEK5 binding to MEKK2 WT; actives lie on both sides. AID 1531, 2009; in the data active means binding response below about 67% or above about 130%
MEKK2wt confirm: modulators of MEK5 binding to wildtype MEKK2, confirmation, biochemical, single concentration, multiplex bead flow cytometry; 5,900 tested, 2.4% active; shares compounds with MEKK3 PB1 HTS; binding response (% of control), % at 10 µM; Alexa488-MEK5 binding to MEKK2 WT; actives lie on both sides; in the data active means binding response below about 16% or above about 210%; inactive means in between
MEKK2mut confirm: mutant MEKK2 PB1-MEK5 binding signal retest – biochemical, single concentration, multiplex bead flow cytometry, confirmation. percent response, % at 10 µM. 5,900 tested, 2% active. shares compounds with MEKK3 PB1 HTS. AID 1893, 2009. Alexa488-MEK5 binding to MEKK2 mutant; in the data active means percent response mostly above about 71%, no sharp cut-off; inactive means mostly below about 38%;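 further: higher means compound restores mutant binding toward wildtype level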
MEKK3-MEK5 inh: MEKK3 wild-type PB1 binding to MEK5, inhibitors, confirmation, biochemical, bead multiplex flow cytometry, single concentration, wildtype | binding response (% of control), % at 10 µM | Alexa488-MEK5 binding to MEKK3; active compounds read low | AID 1894, 2009 | 5,900 tested, 1.8% active | shares compounds with MEKK3 PB1 HTS;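 active means binding response below 72% of control, or above a set upper limit, though filed actives all read lower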;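 further: 100% = DMSO only wells and 0% = binding blocked by excess unlabeled MEK5; lower values mean stronger disruption of MEK5 binding to MEKK3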
Active calls of the source: *; u = inconclusive; x = no result given; [ ] = remark or other dose.

SMILES	Apaf1 inhib	PREPL inh	UBC13 inh	MEKK2 mut-MEK5	MEKK3 PB1 HTS	MEKK2wt PB1 HTS	MEKK2wt confirm	MEKK2mut confirm	MEKK3-MEK5 inh
COc1ccc(C(=O)N/N=C/c2sc(N3CCOCC3)nc2-c2ccccc2)cc1OC	8.7	12.3	11.3	-10.0	97.0	79.0	x	x	x
COc1ccc(C(=O)c2sc(Nc3ccccc3)nc2C)cc1	12.1	13.3	1.6	16.0	111.0	135.0*	x	x	x
COC(=O)C(Cc1ccccc1)NC(=O)CCNC(=O)c1ccc(Br)cc1 (centres undefined)	-5.1	4.8	-6.2	-6.0	98.0	95.0	x	x	x
C#CC(=O)N(c1ccc(OC)c(OC)c1)C(C(=O)NC1CCCC1)c1cccs1 (centres undefined)	-4.2	-6.8	-3.7	11.0	125.0*	114.0	104.0	-2.0	100.0
O=c1[nH]c(SCc2nc3ccccc3c(=O)n2-c2ccccc2C(F)(F)F)nc2ccccc12	10.2	-7.5	-6.7	-2.0	67.0*[inhibitor]	75.0	98.0	4.0	101.0
CCN(CC)CCC(c1ccc2c(c1)OCO2)c1c(O)cc(OC)cc1OC (centres undefined)	5.1	4.4	14.2	12.0	119.0	150.0*	116.0	3.0	105.0
C/C(=N\Nc1cc(N2CCCCC2)nc(C)n1)c1ccc(Br)cc1	24.0	25.1	28.2	45.0*	118.0	183.0*	159.0	29.0	105.0
COc1cc(/C=C(/NC(=O)c2ccccc2)C(=O)N2CCN(C)CC2)c([N+](=O)[O-])cc1OC	-12.3	-6.0	-2.9	4.0	130.0*	105.0	107.0	5.0	103.0
CCOC(=O)c1cnc(-n2nc(C)cc2C)nc1NC	-6.4	18.7	-10.2	-4.0	97.0	94.0	x	x	x
Cc1ccccc1S(=O)(=O)Cc1ccc(C(=O)O)o1	-18.1	-4.0	7.2	-13.0	80.0*[inhibitor]	82.0	107.0	14.0	108.0
Cc1ccc(C)c(N2CCN(c3ccc4cc(S(=O)(=O)N5CCCCC5)ccc4n3)CC2)c1	15.9	11.7	u	-8.0	99.0	89.0	x	x	x
COc1ccc(-c2cc(C(F)(F)F)c3c(N)c(C(=O)NCCSC)sc3n2)cc1	6.3	13.0	6.6	17.0	110.0	110.0	x	x	x
COc1cccc(C(=O)NCCS(=O)(=O)N2CC(C)CC(C)C2)c1 (centres undefined)	7.3	4.1	2.7	x	x	x	x	x	x
NC(=O)C1CCN(C(=O)c2cccc(S(=O)(=O)N3CCCC3)c2)CC1	9.2	x	-8.7	x	x	x	x	x	x
COC(=O)C1=C(C(=O)OC)C(c2ccc(OC)c(OC)c2)c2sc(=O)[nH]c2S1 (centres undefined)	6.9	12.3	-34.5	-17.0	55.0*[inhibitor]	60.0*[inhibitor]	90.0	-8.0	90.0
COCCCNC(=S)NNC(=O)c1ccoc1C	-0.8	1.4	8.2	-3.0	74.0*[inhibitor]	101.0	105.0	1.0	102.0
CC1CN(S(=O)(=O)c2ccc(C(=O)N(CCCN(C)C)c3nc4c(Cl)cccc4s3)cc2)CC(C)O1 (centres undefined)	8.6	-11.4	3.9	12.0	103.0	121.0	x	x	x
CC(=O)c1cccc(OCC(O)CNCCc2ccc(Cl)cc2)c1 (centres undefined)	3.1	-0.3	-5.6	22.0	103.0	115.0	x	x	x
c1ccc2c(c1)ccc1ncccc12	2.3	12.6	-1.2	-10.0	105.0	92.0	x	x	x
COc1ccc(C2CC2/C(C)=N/OC(=O)c2ccc(F)cc2)cc1 (centres undefined)	9.4	-24.4	1.5	4.0	141.0*	125.0	108.0	9.0	109.0
Oc1c(N=Nc2ccccn2)ccc2ccccc12	37.2	25.7	-61.2	-14.0	89.0	36.0*	x	x	x
Cc1cccc(C)c1NC(=O)CN(C)CC(=O)c1c(N)n(Cc2ccccc2)c(=O)n(C)c1=O	17.8	2.1	5.0	x	x	x	x	x	x
CCn1c(C)c(C(C)=O)c(N2CCN(c3ccccc3)CC2)nc1=S	-0.6	15.2	-11.0	4.0	101.0	102.0	x	x	x
COc1cc(/C=C/c2noc(-c3ccccc3O)n2)ccc1OC(C)=O	-7.9	-2.4	2.2	26.0	129.0*	115.0	98.0	-9.0	96.0
COc1ccccc1N1CCN(Cc2cc3c(cc2[N+](=O)[O-])OCO3)CC1	-0.4	-4.1	0.5	10.0	103.0	106.0	x	x	x
SMILES	Apaf1 inhib	PREPL inh	UBC13 inh	MEKK2 mut-MEK5	MEKK3 PB1 HTS	MEKK2wt PB1 HTS	MEKK2wt confirm	MEKK2mut confirm	MEKK3-MEK5 inh
Cc1ccc(S(=O)(=O)N2[C@@H](c3cccc(Cl)c3)C(C(=O)O)=CC[C@H]2c2cccs2)cc1	17.9	10.8	-13.6	x	x	x	x	x	x
Cc1noc(/C=C/c2cccs2)c1S(=O)(=O)N1CCC(C(=O)NCCCN2CCCC(C)C2)CC1 (centres undefined)	14.4	16.7	17.0	33.0	109.0	152.0*	146.0	34.0	108.0
O=C(CNC(=O)c1ccc(Cl)cc1Cl)OCc1nnc(-c2ccccc2)o1	4.5	-53.1	-3.4	x	x	x	x	x	x
O=C(/C=C/c1cccc([N+](=O)[O-])c1)NCCSCc1ccccc1Cl	7.9	23.6	8.5	-2.0	104.0	100.0	x	x	x
CNc1ccc(Br)cc(C(=O)/C=C/c2ccc3c(c2)OCO3)c1=O	28.3	11.1	-27.6	-10.0	91.0	66.0*[inhibitor]	100.0	1.0	102.0
Cc1c2cnn(CC(=O)NC3CCCC3)c(=O)c2c(C)n1Cc1ccccc1	3.7	-0.2	1.2	-3.0	103.0	103.0	x	x	x
COC(=O)c1cc(C(C)=O)c(C)[nH]c1=O	2.0	-7.5	6.7	1.0	128.0*	112.0	96.0	-3.0	98.0
COc1ccc(CCN2C(=O)C(Oc3ccccc3)C2c2ccc3c(c2)OCO3)cc1 (centres undefined)	22.3	0.2	10.3	1.0	150.0*	108.0	107.0	-3.0	102.0
COc1ccccc1C(=O)N(C)c1nnc(-c2ccccc2)s1	15.1	2.9	0.4	-15.0	97.0	91.0	x	x	x
CCCCCCCN1CCN=C1Nc1ccccc1	-1.2	8.4	4.6	x	x	x	x	x	x
